Reference: ChEMBL document CHEMBL4007421, “Discovery and Preclinical Characterization of 3-((4-(4-Chlorophenyl)-7-fluoroquinoline-3-yl)sulfonyl)benzonitrile, a Novel Non-acetylenic Metabotropic Glutamate Receptor 5 (mGluR5) Negative Allosteric Modulator for Psychiatric Indications” (J Med Chem, 2017)
Converted amounts (≈) assume the structure as drawn. The source made the active and inactive calls. No cut-off for these calls is given here.

Tests used:
[1] = target: T1, Metabotropic glutamate receptor 5 (Homo sapiens, UniProt P41594); test: Negative allosteric modulation of human mGluR5a expressed in CHO cells assessed as reduction in DHPG-induced cytosolic Ca2+ influx after 10 to 20 mins by fluo-4/AM-dye based fluorometric analysis; format: functional, cell-based
T1 sequence (P41594 whole entry): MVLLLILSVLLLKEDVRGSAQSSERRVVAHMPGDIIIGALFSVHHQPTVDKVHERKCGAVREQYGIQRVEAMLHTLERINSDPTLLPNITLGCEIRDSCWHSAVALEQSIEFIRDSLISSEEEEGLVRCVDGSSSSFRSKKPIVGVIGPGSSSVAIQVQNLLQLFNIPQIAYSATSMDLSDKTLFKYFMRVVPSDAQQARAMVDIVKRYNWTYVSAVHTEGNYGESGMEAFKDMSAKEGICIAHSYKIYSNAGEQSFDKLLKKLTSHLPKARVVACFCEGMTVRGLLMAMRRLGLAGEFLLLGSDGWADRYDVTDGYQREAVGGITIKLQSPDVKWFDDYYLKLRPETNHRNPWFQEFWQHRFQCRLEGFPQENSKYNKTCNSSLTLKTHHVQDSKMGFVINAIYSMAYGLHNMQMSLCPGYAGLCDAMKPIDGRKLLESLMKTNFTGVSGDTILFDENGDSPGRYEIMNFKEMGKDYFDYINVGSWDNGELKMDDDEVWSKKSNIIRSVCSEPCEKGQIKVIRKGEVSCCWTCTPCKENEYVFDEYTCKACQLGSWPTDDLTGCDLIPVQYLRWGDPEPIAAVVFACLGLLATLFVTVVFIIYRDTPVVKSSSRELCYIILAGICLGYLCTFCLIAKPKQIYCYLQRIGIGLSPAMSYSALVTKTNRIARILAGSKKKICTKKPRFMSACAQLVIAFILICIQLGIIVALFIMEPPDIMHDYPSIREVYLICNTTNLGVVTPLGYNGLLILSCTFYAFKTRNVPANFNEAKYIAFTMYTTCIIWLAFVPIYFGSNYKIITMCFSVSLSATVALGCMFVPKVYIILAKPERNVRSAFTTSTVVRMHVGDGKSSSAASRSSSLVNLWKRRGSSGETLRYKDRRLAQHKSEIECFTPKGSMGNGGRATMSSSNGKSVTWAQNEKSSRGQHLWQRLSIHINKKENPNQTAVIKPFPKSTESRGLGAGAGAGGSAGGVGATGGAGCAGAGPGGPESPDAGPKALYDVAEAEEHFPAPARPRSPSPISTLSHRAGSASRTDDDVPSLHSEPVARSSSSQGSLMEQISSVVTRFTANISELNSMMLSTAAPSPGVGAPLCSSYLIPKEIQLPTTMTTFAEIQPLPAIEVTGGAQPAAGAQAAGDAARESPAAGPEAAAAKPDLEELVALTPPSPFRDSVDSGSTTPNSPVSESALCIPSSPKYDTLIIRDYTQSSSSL

Rattus norvegicus [2] = test: Anxiolytic activity in ip dosed Wistar rat assessed as increase in water drinking time during punished period administered as suspension by Vogel punished drinking conflict test; format: functional; details: read-out: MED
Method in brief: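 Vogel punished-drinking test in rats, single i.p. or p.o. dose as suspension in 5% Tween 80; plasma sampled ~45 min after i.p. or ~75 min after p.o. dosing.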

[3] = Plasma concentration in ip dosed Wistar rat at anxiolytic MED administered as suspension after 45 mins during Vogel punished drinking conflict test; format: ADME, organism-based
Method in brief: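 Vehicle was a suspension containing 5% Tween 80, given i.p. at the Vogel minimum effective dose. Plasma was sampled about 45 min after dosing, right after the Vogel punished drinking test.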

Rattus norvegicus [4] = test: Therapeutic index, ratio of MED for effect on spatial learning performance in po dosed Wistar rat by Morris water maze test to MED for anxiolytic activity in Wistar rat by Vogel punished drinking conflict test
Method in brief: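 Index is the Morris water maze minimum effective dose (oral, given 1 h before the first daily trial, 4 days of 3 trials) divided by the Vogel punished drinking minimum effective dose.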

Rattus norvegicus [5] = test: Therapeutic index, ratio of plasma concentration causing effect on spatial learning performance in po dosed Wistar rat by Morris water maze test to plasma concentration causing anxiolytic activity in Wistar rat by Vogel punished drinking conflict test
Method in brief: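 Index is the plasma level in rats at 30 mg/kg p.o. in the Morris water maze (sampled after the last trial on Day 4) divided by the plasma level at the Vogel minimum effective dose. Vogel plasma was sampled right after the test.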

[6] = Aqueous solubility of the compound at pH 7.4; format: physicochemical
[7] = target: Metabotropic glutamate receptor 5 (Rattus norvegicus, UniProt P31424); test: Negative allosteric modulation of mGluR5 in E17 Sprague-Dawley rat primary neuronal cultures assessed as reduction of DHPG-induced cytosolic Ca2+ influx after 10 to 20 mins by fluo-4/AM-dye based fluorometric analysis; format: functional
Sequence of Metabotropic glutamate receptor 5 (Rattus norvegicus, UniProt P31424) (P31424 whole entry): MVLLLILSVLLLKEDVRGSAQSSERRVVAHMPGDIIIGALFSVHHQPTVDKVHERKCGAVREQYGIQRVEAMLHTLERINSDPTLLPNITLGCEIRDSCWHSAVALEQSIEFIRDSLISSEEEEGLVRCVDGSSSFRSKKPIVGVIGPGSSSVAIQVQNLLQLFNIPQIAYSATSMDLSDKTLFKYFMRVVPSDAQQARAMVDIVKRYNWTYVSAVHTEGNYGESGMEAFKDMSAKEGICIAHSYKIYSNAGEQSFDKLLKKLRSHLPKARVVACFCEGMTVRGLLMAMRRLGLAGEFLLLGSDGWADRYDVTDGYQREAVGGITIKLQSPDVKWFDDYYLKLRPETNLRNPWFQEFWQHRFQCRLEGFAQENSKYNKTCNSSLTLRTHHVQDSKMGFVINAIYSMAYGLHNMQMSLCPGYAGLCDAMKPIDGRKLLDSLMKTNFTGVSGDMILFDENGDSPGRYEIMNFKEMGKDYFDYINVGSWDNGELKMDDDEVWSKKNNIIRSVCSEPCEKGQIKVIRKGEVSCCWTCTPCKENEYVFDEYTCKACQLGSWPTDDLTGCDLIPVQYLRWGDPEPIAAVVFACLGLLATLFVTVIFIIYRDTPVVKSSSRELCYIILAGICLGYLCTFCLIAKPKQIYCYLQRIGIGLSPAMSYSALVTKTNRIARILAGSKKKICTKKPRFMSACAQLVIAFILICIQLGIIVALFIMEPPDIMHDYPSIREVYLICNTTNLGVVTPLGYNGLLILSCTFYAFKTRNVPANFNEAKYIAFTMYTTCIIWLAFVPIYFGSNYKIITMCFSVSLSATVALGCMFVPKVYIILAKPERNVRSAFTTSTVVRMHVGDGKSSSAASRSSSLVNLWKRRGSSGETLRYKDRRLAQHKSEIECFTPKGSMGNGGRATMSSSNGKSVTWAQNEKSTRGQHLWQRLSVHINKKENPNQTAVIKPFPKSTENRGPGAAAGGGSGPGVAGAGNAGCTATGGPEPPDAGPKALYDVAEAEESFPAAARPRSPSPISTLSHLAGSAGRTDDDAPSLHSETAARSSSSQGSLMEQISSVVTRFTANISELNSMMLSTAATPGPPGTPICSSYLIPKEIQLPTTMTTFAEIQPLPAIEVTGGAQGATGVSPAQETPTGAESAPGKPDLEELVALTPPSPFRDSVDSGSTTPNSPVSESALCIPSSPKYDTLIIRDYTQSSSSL

MDR1 [8] = test: Apparent inward permeability in MDCK2-MDR1 cells; format: ADME, cell-based, Canis lupus familiaris; details: dog, MDCK-MDR1
MDR1 [9] = test: Ratio of apparent outward permeability to apparent inward permeability in MDCK2-MDR1 cells; format: ADME, cell-based, Canis lupus familiaris; details: dog, MDCK-MDR1
Method in brief: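 MDCKII-MDR1 cell monolayers used as an in vitro surrogate of brain penetration. Transport was measured in both the inward and outward directions, and an apparent permeability (Papp) was calculated for each. The directional ratio (PDR) is Papp outward divided by Papp inward.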

Liver = test: Intrinsic clearance in dog liver microsomes at 2.5 uM assessed per gram of liver; format: ADME, Canis lupus familiaris, microsome
[10] = Plasma protein binding in rat; format: ADME, cell-free; details: read-out: PPB (converted)
Rattus norvegicus [11] = test: Anxiolytic activity in Wistar rat assessed as increase in water drinking time during punished period at 10 mg/kg, po qd for 19 days by Vogel punished drinking conflict test; format: functional, organism-based
Method in brief: (§1)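 Vogel punished-drinking test in rats after 24 h water deprivation, with 60 s unpunished drinking; oral 10 mg/kg given once daily for 19 days, vehicle group dosed only on Day 19 as first-dose control; plasma sampled right after test; n=10 per group; ANOVA with Duncan post-hoc.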

Rattus norvegicus [12] = test: Anxiolytic activity in po dosed Wistar rat assessed as reduction in freezing behavior by contextual fearing test; format: functional
Rattus norvegicus [13] = test: Effect on spatial learning performance in po dosed Wistar rat measured as escape latency dosed 1 hr prior to first daily trial by Morris water maze test; format: ADME, organism-based; details: in vivo
Method in brief: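 Morris water maze with male Harlan-Wistar rats (190–220 g): three trials a day for 4 days, hidden 10 cm platform, video tracking; 30 mg/kg p.o. in Type IV lipid formulation 1 h before first daily trial; plasma taken after last Day 4 trial; 7–17 rats/group.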

[14] = (§2) Toxicity in po dosed Harlan-Wistar rat assessed as decrease in spontaneous locomotor activity photocell-based activity monitor test; format: organism-based; details: Harlan-Wistar, in vivo
Method in brief: (§3)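 Male Wistar rats were given 0, 10, 30 or 50 mg/kg p.o. Spontaneous locomotor activity (ambulatory movement) was recorded in a photocell-based activity monitor.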

Rattus norvegicus [15] = test: as §2; format: organism-based; details: in vivo; method in brief: as §3
[16] = Clearance in male Crl:CD(SD) rat at 0.5 mg/kg, iv; format: ADME, organism-based; details: in vivo
[17] = Clearance in male beagle dog at 0.5 mg/kg, iv administered as infusion; format: ADME, organism-based, Canis lupus familiaris; details: in vivo
[18] = Clearance in female beagle dog at 0.5 mg/kg, iv administered as infusion; format: ADME, organism-based, Canis lupus familiaris; details: in vivo
[19] = Volume of distribution in male beagle dog at 0.5 mg/kg, iv administered as infusion; format: ADME, organism-based, Canis lupus familiaris; details: in vivo
Method in brief: (§4)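 Single-dose PK: i.v. and oral dosing in Crl:CD(SD) rats and beagle dogs, plus a pilot oral nasogastric study in Cynomolgus monkeys using a Type IV lipid formulation. Rat i.v. vehicle was 80% cosolvent. Monkeys were fasted from 2 h before until 2 h after dosing, n=3 per sex. Rats also received [14C]-labelled compound orally at 50 mg/kg, with total radioactivity followed. Parameters are means; monkey values are medians.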

[20] = Terminal elimination half life in male Crl:CD(SD) rat at 0.5 mg/kg, iv; format: ADME, organism-based; details: in vivo, read-out: beta t1/2 (converted); method in brief: as §4
[21] = Terminal elimination half life in fasted male beagle dog at 1 mg/kg, po; format: ADME, organism-based, Canis lupus familiaris; details: in vivo, read-out: beta t1/2 (converted); method in brief: as §4
[22] = Tmax in female Crl:CD(SD) rat at 4.5 mg/kg, po; format: ADME, organism-based; details: in vivo; method in brief: as §4
[23] = Tmax in fasted female beagle dog at 1 mg/kg, po; format: ADME, organism-based, Canis lupus familiaris; details: in vivo; method in brief: as §4
[24] = Tmax in fasted female cynomolgus monkey at 9 mg/kg, po administered as single dose; format: ADME, organism-based, Macaca fascicularis; details: in vivo; method in brief: as §4
[25] = Cmax in male Crl:CD(SD) rat at 4.5 mg/kg, po; format: ADME, organism-based; set-up: dose 4.5 mg/kg, route oral; details: in vivo
[26] = Cmax in female Crl:CD(SD) rat at 4.5 mg/kg, po; format: ADME, organism-based; set-up: dose 4.5 mg/kg, route oral; details: in vivo
[27] = Cmax in female beagle dog at 0.5 mg/kg, iv administered as infusion; format: ADME, organism-based, Canis lupus familiaris; set-up: dose 0.5 mg/kg, route intravenous; details: in vivo
[28] = Cmax in fasted female beagle dog at 1 mg/kg, po; format: ADME, organism-based, Canis lupus familiaris; set-up: dose 1 mg/kg, route oral; details: in vivo
[29] = Cmax in fasted male cynomolgus monkey at 9 mg/kg, po administered as single dose; format: ADME, organism-based, Macaca fascicularis; set-up: dose 9 mg/kg, route oral; details: in vivo
[30] = Cmax in fasted female cynomolgus monkey at 9 mg/kg, po administered as single dose; format: ADME, organism-based, Macaca fascicularis; set-up: dose 9 mg/kg, route oral; details: in vivo
[31] = AUC in male Crl:CD(SD) rat at 0.5 mg/kg, iv; format: ADME, organism-based; details: in vivo
[32] = AUC in female Crl:CD(SD) rat at 0.5 mg/kg, iv; format: ADME, organism-based; details: in vivo
[33] = AUC in fasted male beagle dog at 1 mg/kg, po; format: ADME, organism-based, Canis lupus familiaris; details: in vivo
Rattus norvegicus [34] = test: Terminal elimination half life in female Crl:CD(SD) rat at 50 mg/kg, po using [14C]labeled compound; format: ADME, organism-based; details: in vivo; method in brief: as §4
[35] = Plasma concentration in Wistar rat at 10 mg/kg, po qd for 19 days during Vogel punished drinking conflict test; format: ADME, organism-based; method in brief: as §1
[36] = target: T1, Metabotropic glutamate receptor 5; test: Displacement of [3H]M-MPEP from mGluR5 in female human post mortem parietal cortical tissue after 30 mins by scintillation counting method

`N#Cc1cccc(S(=O)(=O)c2cnc3cc(F)ccc3c2-c2ccc(Cl)cc2)c1` showed an IC50 [1] of 13 nM, a minimal effective dose (Rattus norvegicus [2]) of 3 mg/kg and a concentration at 0.75 h [3] of 51.1 nM. It also gave a TI (Rattus norvegicus [4]) of over 30, a TI (Rattus norvegicus [5]) of 28.3 and a solubility [6] of 10 µg/mL (≈ 23.6 µM). The IC50 [7] was 19 nM, the Papp (MDR1 [8]) was 11.5 ×10⁻⁶ cm/s and the efflux ratio (MDR1 [9]) was 0.74. For the same compound, the CLint (Liver) was 0.27 mL/min/g, the fraction unbound [10] was 0.0027 and the Activity (Rattus norvegicus [11]) was “Active”. For the same compound, the Activity (Rattus norvegicus [12]) was “Dose-dependent effect”, the ED50 (Rattus norvegicus [12]) was 0.95 mg/kg and the Activity (Rattus norvegicus [13]) was “Non-Toxic”. The MED (Rattus norvegicus [13]) was over 30 mg/kg, the NOAEL [14] was 30 mg/kg and the Activity (Rattus norvegicus [15]) was “Dose-dependent effect”. The ED50 (Rattus norvegicus [15]) was 50 mg/kg, the clearance [16] was 27.9 mL/min/kg and the clearance [17] was 6.43 mL/min/kg. For the same compound, the clearance [18] was 9.22 mL/min/kg, the Vd [19] was 8.6 L/kg and the half-life [20] was 5.13 h. The half-life [21] was 12.8 h, the Tmax [22] was 0.75 h and the Tmax [23] was 0.83 h. It also gave a Tmax [24] of 1.3 h, a Cmax [25] of 369 nM and a Cmax [26] of 650 nM. The Cmax [27] was 1140 nM, the Cmax [28] was 551 nM and the Cmax [29] was 57 nM. For the same compound, the Cmax [30] was 33 nM, the AUC [31] was 0.707 µM·h and the AUC [32] was 1.38 µM·h. The AUC [33] was 1.86 µM·h, the “beta t1/2” value (Rattus norvegicus [34]) was 8 h and the concentration at 456 h [35] was 513 nM. It also gave a Ki [36] of 12.1 nM.
